Data on 4 compounds can be found in ChEMBL document CHEMBL1158960, “Constituents of leguminous plants, XIII. New triterpenoid saponins from Wistaria brachybotrys” (J Nat Prod, 1991).

Holding throughout (assay type): cell-based
Data set [1] has as its system Raji. Briefly: Inhibition of 12-O-tetradecanoylphorbol-13-acetate-induced EBV-early antigen activation in human Raji cells at 500 molar ratio after 48 hrs relative to TPA. The conditions noted are these: human gammaherpesvirus 4. The gist of the method:
(§1)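 EBV-EA activation induced in Raji cells by TPA (20 ng = 32 pmol); test triterpenoid dosed as mol ratio to TPA. Results expressed relative to positive control set at 100%, averages of three determinations ± SD.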

Data set [2] has as its system Raji. Briefly: Inhibition of 12-O-tetradecanoylphorbol-13-acetate-induced EBV-early antigen activation in human Raji cells at 100 molar ratio after 48 hrs relative to TPA. Further details: scale not given: the % may be the effect or the level left. As to conditions: human gammaherpesvirus 4. In outline:
as §1

The subject of data set [3] is Raji. As to the kind of experiment: Inhibition of 12-O-tetradecanoylphorbol-13-acetate-induced EBV-early antigen activation in human Raji cells at 1000 molar ratio after 48 hrs relative to TPA. More on the design: scale not given: the % may be the effect or the level left. The conditions noted are these: human gammaherpesvirus 4. In outline: as §1
Data set [4] deals with Raji. As to the kind of experiment: Inhibition of 12-O-tetradecanoylphorbol-13-acetate-induced EBV-early antigen activation in human Raji cells at 10 molar ratio after 48 hrs relative to TPA. More on the design: scale not given: the % may be the effect or the level left. As to conditions: human gammaherpesvirus 4. In outline: as §1
Data set [5] can be described thus: Cytotoxicity against human Raji cells assessed as cell viability at 10 molar ratio. As to conditions: read-out: Activity. In outline: (§2)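 Raji cells exposed to TPA (20 ng = 32 pmol) together with test triterpenoid, dosed as mol ratio to TPA; viability of Raji cells recorded alongside EBV-EA assay, given as percentage.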
Data set [6] can be described thus: Cytotoxicity against human Raji cells assessed as cell viability at 500 molar ratio. The conditions noted are these: read-out: Activity. The gist of the method: as §2
Data set [7] in a line: Cytotoxicity against human Raji cells assessed as cell viability at 1000 molar ratio. The conditions noted are these: read-out: Activity. The gist of the method:
as §2

Data set [8] is described as follows: Cytotoxicity against human Raji cells assessed as cell viability at 100 molar ratio. The conditions noted are these: read-out: Activity. The gist of the method:
as §2

As for `COC(=O)[C@H]1O[C@@H](O[C@H]2CC[C@@]3(C)[C@@H](CC[C@]4(C)[C@@H]3CC=C3[C@@H]5CC(C)(C)CC(=O)[C@]5(C)CC[C@]34C)[C@@]2(C)CO)[C@H](O[C@@H]2O[C@H](CO)[C@H](O)[C@H](O)[C@H]2O[C@@H]2O[C@@H](C)[C@H](O)[C@@H](O)[C@H]2O)[C@@H](O)[C@@H]1O` [DEHYDROSOYASAPONIN I], in the data set with Raji [1], the EBV-EA activation remaining (% of TPA control) came to 67.8%. Moreover, the Activity is 88.5% in the data set with Raji [2], 50.3% in the data set with Raji [3] and 100% in the data set with Raji [4]. Also, the viability at 10 molar ratio in data set [5] is over 80%. In addition, the viability at 500 molar ratio in data set [6] was over 80%. Moreover, the viability at 1000 molar ratio in data set [7] was determined as 60%. Also, the viability at 100 molar ratio in data set [8] was over 80%.

Turning to `CC1(C)CC(=O)[C@]2(C)CC[C@]3(C)C(=CC[C@@H]4[C@@]5(C)CC[C@H](O)[C@](C)(CO)[C@@H]5CC[C@]43C)[C@@H]2C1` [SOYASAPOGENOL E], the EBV-EA activation remaining (% of TPA control) in the data set with Raji [1] was 0%. Further, the Activity stood at 43.9% in the data set with Raji [2], 0% in the data set on Raji [3] and 89.5% in the data set on Raji [4]. In addition, the viability at 10 molar ratio in data set [5] is over 80%. In data set [6], the viability at 500 molar ratio was over 80%. Also, the viability at 1000 molar ratio in data set [7] is over 80%. Further, the viability at 100 molar ratio in data set [8] was over 80%.

Turning to `COC(=O)[C@H]1O[C@@H](O[C@H]2CC[C@@]3(C)[C@@H](CC[C@]4(C)[C@@H]3CC=C3[C@@H]5CC(C)(C)CC(=O)[C@]5(C)CC[C@]34C)[C@@]2(C)CO)[C@H](O[C@@H]2OC[C@@H](O)[C@H](O)[C@H]2O[C@@H]2O[C@@H](C)[C@H](O)[C@@H](O)[C@H]2O)[C@@H](O)[C@@H]1O` [WISTARIASAPONIN D], in the data set on Raji [1], the EBV-EA activation remaining (% of TPA control) was 51%. In addition, the Activity in the data set on Raji [2] amounted to 86.1%; in the data set with Raji [3], 0%; in the data set with Raji [4] it was 92.8%. Also, the viability at 10 molar ratio in data set [5] is over 80%. The viability at 500 molar ratio in data set [6] was over 80%. Besides, the viability at 1000 molar ratio in data set [7] worked out at 10%. Moreover, the viability at 100 molar ratio in data set [8] is over 80%.

Consider `COC(=O)[C@H]1O[C@@H](O[C@H]2CC[C@@]3(C)[C@@H](CC[C@]4(C)[C@@H]3CC=C3[C@@H]5C[C@@](C)(C(=O)OC)C[C@@H](OC(C)=O)[C@]5(C)CC[C@]34C)[C@@]2(C)CO)[C@H](O[C@@H]2OC[C@@H](O)[C@H](O)[C@H]2O[C@@H]2O[C@@H](C)[C@H](O)[C@@H](O)[C@H]2O)[C@@H](O)[C@@H]1O` [WISTARIASAPONIN G], for which, in the data set on Raji [1], the EBV-EA activation remaining (% of TPA control) was found to be 15.4%. The Activity with Raji [2] was 62.6%; with Raji [4], 79.7%. Further, in data set [5], the viability at 10 molar ratio was over 80%. The viability at 500 molar ratio in data set [6] is 10%. Moreover, in data set [7], the viability at 1000 molar ratio amounted to 0%. In addition, the viability at 100 molar ratio in data set [8] was over 80%.
